Experimental data: PMC3723589 (Channels, 2010)
Several values for one entry are separate records, joined by “and”; a condition that tells them apart may be missing. Identical values can stand only once. Entries after “also recorded” stand apart in the source; their conditions may differ. Like-named read-outs stand apart in the source and are kept apart here.

Assays:
[1] = system: BK single channels; conditions: symmetrical K+ solutions, cited from earlier work
[2] = system: BK single channels; conditions: symmetrical K+ solutions, cited from earlier work; remark: listed apart in the source
[3] = target: T1, mouse Slo1 K+ channels (Mus musculus, UniProt Q08460); assay: Block of Slo1 currents, blocker applied extracellularly to outside-out patches; assay type: cell-based
T1 sequence (Q08460 66-1209 limits assumed): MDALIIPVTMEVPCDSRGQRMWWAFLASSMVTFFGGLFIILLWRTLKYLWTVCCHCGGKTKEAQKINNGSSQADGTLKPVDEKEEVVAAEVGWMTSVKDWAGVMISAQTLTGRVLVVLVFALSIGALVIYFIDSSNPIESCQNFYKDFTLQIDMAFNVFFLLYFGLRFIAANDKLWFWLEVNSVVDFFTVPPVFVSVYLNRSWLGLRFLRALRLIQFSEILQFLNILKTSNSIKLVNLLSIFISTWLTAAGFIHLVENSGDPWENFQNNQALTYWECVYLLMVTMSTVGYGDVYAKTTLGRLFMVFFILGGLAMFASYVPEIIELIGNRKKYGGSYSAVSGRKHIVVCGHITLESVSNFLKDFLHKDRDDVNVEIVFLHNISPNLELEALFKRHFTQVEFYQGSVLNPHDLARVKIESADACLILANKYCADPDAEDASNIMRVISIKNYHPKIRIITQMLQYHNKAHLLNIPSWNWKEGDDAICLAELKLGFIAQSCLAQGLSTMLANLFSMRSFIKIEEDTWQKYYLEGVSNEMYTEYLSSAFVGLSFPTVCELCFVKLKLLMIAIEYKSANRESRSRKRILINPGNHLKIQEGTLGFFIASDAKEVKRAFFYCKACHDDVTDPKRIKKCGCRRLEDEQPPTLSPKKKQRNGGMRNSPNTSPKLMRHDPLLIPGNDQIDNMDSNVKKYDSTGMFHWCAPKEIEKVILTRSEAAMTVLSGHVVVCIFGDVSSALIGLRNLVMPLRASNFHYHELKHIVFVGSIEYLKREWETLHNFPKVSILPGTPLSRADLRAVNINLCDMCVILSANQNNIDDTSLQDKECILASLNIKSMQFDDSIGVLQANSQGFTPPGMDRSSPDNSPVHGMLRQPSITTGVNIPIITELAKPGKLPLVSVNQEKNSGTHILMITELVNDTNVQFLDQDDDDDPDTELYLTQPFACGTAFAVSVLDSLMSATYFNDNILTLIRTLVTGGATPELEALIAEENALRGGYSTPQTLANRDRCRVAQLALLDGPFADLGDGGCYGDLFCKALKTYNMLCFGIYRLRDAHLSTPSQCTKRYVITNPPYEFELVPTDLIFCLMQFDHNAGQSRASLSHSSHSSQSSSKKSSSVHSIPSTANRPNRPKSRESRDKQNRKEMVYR

[4] = target: T2, MC13 (Slo1(1-181):Slo3(171-1121)) (Mus musculus, UniProt O54982); assay type: cell-based; conditions: pH 8.5
T2 sequence (Q08460 66-246 partner, one chain of several): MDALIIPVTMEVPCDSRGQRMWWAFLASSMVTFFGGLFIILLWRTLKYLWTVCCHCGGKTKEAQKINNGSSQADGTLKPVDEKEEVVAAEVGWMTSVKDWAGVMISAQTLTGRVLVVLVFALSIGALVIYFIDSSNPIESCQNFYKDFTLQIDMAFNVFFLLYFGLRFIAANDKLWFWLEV

[5] = target: T3, mouse Slo3 K+ channels (Mus musculus, UniProt O54982); assay: Block of Slo3 currents by extracellular blockers; assay type: cell-based
T3 sequence (O54982 171-1121 limits assumed): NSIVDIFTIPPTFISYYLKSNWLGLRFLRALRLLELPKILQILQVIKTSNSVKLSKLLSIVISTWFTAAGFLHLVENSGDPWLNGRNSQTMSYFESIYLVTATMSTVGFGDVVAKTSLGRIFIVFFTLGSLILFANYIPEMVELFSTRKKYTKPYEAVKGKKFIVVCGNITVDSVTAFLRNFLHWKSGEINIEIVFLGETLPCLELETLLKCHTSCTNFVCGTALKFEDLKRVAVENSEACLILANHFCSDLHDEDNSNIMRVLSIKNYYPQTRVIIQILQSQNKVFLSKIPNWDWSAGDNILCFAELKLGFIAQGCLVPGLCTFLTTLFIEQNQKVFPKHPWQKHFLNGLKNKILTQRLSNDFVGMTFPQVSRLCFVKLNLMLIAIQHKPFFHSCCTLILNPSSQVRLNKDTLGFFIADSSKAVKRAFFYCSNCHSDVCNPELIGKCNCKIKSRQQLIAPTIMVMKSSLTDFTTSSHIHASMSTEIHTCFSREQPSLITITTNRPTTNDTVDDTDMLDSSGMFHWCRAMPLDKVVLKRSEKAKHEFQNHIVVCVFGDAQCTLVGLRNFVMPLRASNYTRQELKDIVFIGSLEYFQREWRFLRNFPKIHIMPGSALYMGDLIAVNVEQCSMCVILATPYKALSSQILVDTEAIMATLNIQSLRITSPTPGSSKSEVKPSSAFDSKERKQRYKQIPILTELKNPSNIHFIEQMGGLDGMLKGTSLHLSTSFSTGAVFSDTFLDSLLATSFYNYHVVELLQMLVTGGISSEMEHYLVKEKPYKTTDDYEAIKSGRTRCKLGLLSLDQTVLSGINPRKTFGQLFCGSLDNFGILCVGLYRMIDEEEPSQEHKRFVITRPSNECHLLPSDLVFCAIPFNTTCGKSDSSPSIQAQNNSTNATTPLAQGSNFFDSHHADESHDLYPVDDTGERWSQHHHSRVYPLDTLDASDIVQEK

[6] = system: sperm; conditions: TEA at 2.5–10 mM; cited from earlier work
[7] = target: T2, MC13 (Slo1(1-181):Slo3(171-1121)); assay: Block of MC13; assay type: cell-based; conditions: for effect of extracellular 4-AP on MC13/Slo3 currents: 4-AP up to 100 mM at pH 7.0, pipette pH 8.5
[8] = system: Slo1/BK-type channels; conditions: read-out: extracellular TEA concentration for blockade (half block); cited from earlier work
[9] = target: Slo1-Y294V (Mus musculus, UniProt Q08460, Y359V); assay: Block of Slo1-Y294V currents by extracellular CTX or TEA; assay type: cell-based; conditions: TEA up to 10 mM
Sequence of Slo1-Y294V (Q08460 66-1209 Y359V limits assumed): as the sequence (Q08460 66-1209 limits assumed) above, with Y294V counted along it
In short: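 Excised outside-out patches at room temperature (~22–25°C), with blocker applied to the extracellular face by a multi-barrel local perfusion system, one barrel flowing at a time. The extracellular solution was (mM) 140 K-methanesulfonate, 20 KOH, 10 HEPES, 2 MgCl2, pH 7.0. The pipette (cytosolic) solution was 140 K-methanesulfonate, 20 KOH, 10 HEPES, with 10 μM Ca2+ for CTX tests.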

[10] = target: T1, mouse Slo1 K+ channels; assay: Block of Slo1 currents, blocker applied cytosolically to inside-out patches; assay type: cell-based; conditions: for zc / zo / zo (zδ) / Kd / zδ: 300 μM Ca2+; for zc / zo / zo (zδ) / Kd: pH 8.5
[11] = system: human sperm; conditions: cited from earlier work
[12] = target: T4, mouse Slo3 K+ channels (Mus musculus, UniProt O54982); assay type: cell-based
T4 sequence (O54982 1-1121): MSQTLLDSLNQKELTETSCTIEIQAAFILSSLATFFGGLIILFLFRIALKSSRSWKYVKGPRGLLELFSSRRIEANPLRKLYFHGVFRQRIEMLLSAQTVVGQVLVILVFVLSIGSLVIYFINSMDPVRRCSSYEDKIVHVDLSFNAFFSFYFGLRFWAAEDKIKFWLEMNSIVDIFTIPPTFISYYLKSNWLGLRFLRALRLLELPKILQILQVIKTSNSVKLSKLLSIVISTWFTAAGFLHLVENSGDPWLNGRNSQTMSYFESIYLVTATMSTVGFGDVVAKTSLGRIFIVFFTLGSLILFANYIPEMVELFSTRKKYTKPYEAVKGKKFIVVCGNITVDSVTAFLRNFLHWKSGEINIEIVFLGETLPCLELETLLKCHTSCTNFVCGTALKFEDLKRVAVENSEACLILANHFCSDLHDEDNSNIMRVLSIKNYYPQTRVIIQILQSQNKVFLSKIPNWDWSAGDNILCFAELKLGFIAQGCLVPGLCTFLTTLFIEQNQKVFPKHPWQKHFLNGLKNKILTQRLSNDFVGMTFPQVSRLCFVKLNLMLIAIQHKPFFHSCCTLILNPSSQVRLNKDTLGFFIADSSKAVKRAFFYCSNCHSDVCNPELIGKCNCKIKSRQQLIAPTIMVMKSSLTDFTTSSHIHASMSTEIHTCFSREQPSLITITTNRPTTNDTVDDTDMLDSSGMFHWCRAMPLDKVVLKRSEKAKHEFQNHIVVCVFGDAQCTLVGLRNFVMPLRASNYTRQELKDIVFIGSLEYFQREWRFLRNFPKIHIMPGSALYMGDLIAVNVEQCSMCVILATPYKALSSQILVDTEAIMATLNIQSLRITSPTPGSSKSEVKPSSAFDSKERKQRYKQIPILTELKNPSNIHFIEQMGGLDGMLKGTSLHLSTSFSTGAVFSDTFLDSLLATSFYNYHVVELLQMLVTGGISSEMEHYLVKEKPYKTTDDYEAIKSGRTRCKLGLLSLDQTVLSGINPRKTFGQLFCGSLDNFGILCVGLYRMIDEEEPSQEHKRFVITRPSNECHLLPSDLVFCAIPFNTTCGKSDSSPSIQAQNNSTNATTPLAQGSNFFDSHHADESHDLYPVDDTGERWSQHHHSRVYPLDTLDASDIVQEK

[13] = system: murine sperm; conditions: cited from earlier work
[14] = system: MC13 (Slo1(1-181):Slo3(171-1121)); assay: Block of MC13; assay type: cell-based, mouse; conditions: at 0 mV
[15] = pK and percent protonation of tertiary amines; assay type: physicochemical; conditions: calculated from pK 9.2
[16] = read-out: Kb, block by cytosolic TEA
[17] = cytosolic TEA, 0 Ca2+, fit OB-CB (2a) 2 params
[18] = cytosolic TEA, fit OB-CB (2') 4 params
[19] = cytosolic TEA, fit OB-CB (2a) 2 params
[20] = cytosolic 4-AP, fit OB-CB (2a) 2 params
[21] = cytosolic 4-AP, fit OB-CB (2') 4 params

## CC[N+](CC)(CC)CC [TEA, tetraethylammonium]
[1]; [16]
  Kb: 34700 µM
[1]
  zδ: 0.27 e
[2]; [16]
  Kb: 60000 µM
[2]
  zδ: 0.26 e
[3]; 250 μM extracellular TEA, at 0 mV
  block of Slo1 current: about 50%
[3]; extracellular TEA, 300 μM Ca2+, pH 8.5, fit OB-CB (2') 4 params (zc fixed 0)
  zo: 0.23 ± 0.04 e
[3]; extracellular TEA, 300 μM Ca2+, pH 8.5, fit OB-CB (2a) 2 params
  zc (voltage-dependence of closed state block): 0.23 ± 0.02 e
[3]; extracellular TEA, pipette 300 μM Ca2+, pH 8.5, fit OB (1a) 2 params
  zo (voltage-dependence of open state block): 0.34 ± 0.02 e
[3]; read-out: Kbc (affinity of blocker to closed state), extracellular TEA, 300 μM Ca2+, pH 8.5, fit OB-CB (2a) 2 params
  Kd: 174 ± 8 µM
[3]; read-out: Kbo (affinity of blocker to open state), extracellular TEA, pipette 300 μM Ca2+, pH 8.5, fit OB (1a) 2 params
  Kd: 132 ± 6.9 µM
[4]; cytosolic TEA, 0 Ca2+, fit OB-CB (2') 4 params (zo fixed 0)
  zc: 0.06 ± 0.20 e
[4]; [17]
  zc: 0.05 ± 0.02 e
  zo (z): 0.05 ± 0.02 e
[4]; read-out: Kbc, cytosolic TEA, 0 Ca2+, fit OB-CB (2') zo = zc = 0 e
  Kd: 2360 ± 420 µM
[4]; read-out: Kbc, cytosolic TEA, 0 Ca2+, fit OB-CB (2a) 2 params
  Kd: 2010 ± 290 µM
[4]; read-out: Kbo (Kb), cytosolic TEA, 0 Ca2+, fit OB-CB (2a) 2 params
  Kb: 2010 ± 290 µM
[4]; read-out: Kbo, cytosolic TEA, 0 Ca2+, fit OB (1a) zo = 0 e
  Kd: 330 ± 10 µM
[4]; read-out: Kbo, cytosolic TEA, 0 Ca2+, fit OB-CB (2') zo = zc = 0 e
  Kd: 560 ± 60 µM
[5]
  block of Slo3: resistant to block
[6]
  effects on sperm function: not produced
[7]; TEA up to 10 mM
  effect of extracellular TEA on MC13: only minor effects; also recorded: minimal effect
[8]
  IC50: 200 to 300 µM
[9]
  effect of extracellular TEA on Slo1-Y294V: lack of effect
[10]; [18]
  zc: 0.57 ± 0.32 e
  zo: 0.16 ± 0.20 e
[10]; [19]
  zc: 0.22 ± 0.02 e
  zo: 0.22 ± 0.02 e
[10]; cytosolic TEA, open channel block OB (1a) 2 params
  zo (zδ): 0.15 ± 0.02 e
[10]; read-out: Kbc, cytosolic TEA, fit OB-CB (2') 4 params
  Kd: 61400 ± 34800 µM
[10]; read-out: Kbc, cytosolic TEA, fit OB-CB (2a) 2 params
  Kd: 73500 ± 4500 µM
[10]; read-out: Kbo, cytosolic TEA, fit OB-CB (2') 4 params
  Kd: 78600 ± 22600 µM
[10]; read-out: Kbo, cytosolic TEA, fit OB-CB (2a) 2 params
  Kd: 73500 ± 4500 µM

## Nc1ccncc1 [4-AP, 4-aminopyridine]
[11]
  concentration disrupting volume regulation: 1 to 4 mM
[12]; cytosolic 4-AP, pH 8.5, fit OB-CB (2a) 2 params
  zo: 0.16 ± 0.01 e
[12]; open channel block
  Slo3 more sensitive than Slo1 to cytosolic 4-AP: 10–15 fold
[13]
  concentration disrupting volume regulation: 1 to 4 mM
[3]; extracellular 4-AP, 300 μM Ca2+, pH 8.5, fit OB-CB (2a) 2 params
  zo: 0.48 ± 0.04 e
[4]; cytosolic 4-AP, fit OB-CB (2') 4 params (zo fixed 0)
  zc: 0.26 + 1.05 e
[4]; [20]
  zo: 0.17 ± 0.02 e
[4]; cytosolic 4-AP, open channel block OB (1a) 2 params
  zo (zδ): 0.02 ± 0.03 e
[7]
  effect of extracellular 4-AP on MC13/Slo3 currents: relatively insensitive; also recorded: little effect; also recorded: essentially no blocking effect
[7]; listed as 4-APo
  effect of extracellular 4-AP on MC13/Slo3 currents: without effect
[14]
  difference in affinity of Slo1 and Slo3 channels for extracellular 4-AP: at least 20 fold
[15]; 4-AP at pH 7.0
  percent protonated: 99.4%
[15]; 4-AP at pH 8.5
  percent protonated: 83.4%
[10]; cytosolic 4-AP at pH 7.0, Scheme 1a (Fig. 7C)
  zδ: 0.17 ± 0.01 e and 0.18 ± 0.02 e
[10]; cytosolic 4-AP at pH 8.5, Scheme 1a (Fig. 7D)
  zδ: 0.05 ± 0.06 e
[10]; cytosolic 4-AP at pH 8.5, state-independent Scheme 2a (Fig. 7D)
  zδ: 0.11 ± 0.03 e
[10]; [21]
  zc: 0.33 ± 0.32 e
  zo: 0.12 ± 0.03 e
[10]; [20]
  zc: 0.10 ± 0.02 e
[10]; cytosolic 4-AP, state-independent OB-CB (2a) 2 params
  zo (zδ): 0.10 ± 0.02e e
[10]; cytosolic 4-AP, pH 7.0 and 8.5 fit simultaneously with two-site Scheme 3
  z(p): 0.19 ± 0.02 e
